Data reported in ChEMBL document CHEMBL4840303, “Design, synthesis, biological evaluation and pharmacophore model analysis of novel tetrahydropyrrolo[3,4-c]pyrazol derivatives as potential TRKs inhibitors” (Eur J Med Chem, 2021).

Legend:
[1] = system: A549; assay: cells; conditions: Homo sapiens, A549, 72 h
[2] = Oral bioavailability in Sprague dawley rat at 3 mg/kg; assay type: ADME, organism-based; conditions: in vivo
Method in brief: (§1)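 Male-unspecified SD rats, n = 3 per group, single i.v. dose 1 mg/kg or oral 3 mg/kg. Blood drawn into heparin tubes at set times, centrifuged at 4 °C, plasma quantified by LC-MS/MS; noncompartmental parameters fitted.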

[3] = Clearance in human liver assessed as half life at 100 uM measured after 60 mins by LC-MS/MS analysis; assay type: ADME, Microsome; conditions: microsomes, 1 h
Method in brief: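 Pooled human liver microsomes were diluted to 0.59 mg/mL (working solution) in 100 mM potassium phosphate buffer and pre-warmed at 37 °C. Compound was added from a 100 µM working solution, with NADPH cofactor prepared in 10 mM MgCl2. Incubation ran at 37 °C for 60 min. Aliquots were quenched at 5, 15, 30, 45 and 60 min. A control without NADPH was run in buffer. Samples were analysed by LC-MS/MS.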

[4] = molecular target: Serine/threonine-protein kinase PAK 4 (Homo sapiens) (UniProt O96013); assay: Inhibition of recombinant GST-tagged human PAK4 (295 to 591 residues) expressed in baculovirus expression system at 1 uM measured by select screen assay relative to control
Method in brief: (§2)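 Single-concentration profiling at 1.0 µM in a 28-kinase SelectScreen panel; percent inhibition reported.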

[5] = molecular target: NT-3 growth factor receptor (Homo sapiens, UniProt Q16288); assay: Inhibition of recombinant His-tagged human TRKC expressed in baculovirus expression system at 1 uM measured by select screen assay relative to control
Method in brief: as §2

[6] = system: KM12; assay: Cell cycle arrest in human KM12 cells assessed as accumulation of cells at G1 phase at 250 nM measured after 48 hrs by AnnexinV-FITC/PI staining based flowcytometry method relative to control; assay type: functional
[7] = AUC (last) in Sprague dawley rat at 1 mg/kg, iv; assay type: ADME, organism-based; design: time 0 - last, route intravenous, dose 1 mg/kg; conditions: in vivo
Method in brief: (§3)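 Blood was collected into heparin tubes at specified time points and centrifuged at once (4 °C, 4000 rpm, 20 min). Plasma levels were quantified by LC-MS/MS. Parameters came from noncompartmental analysis.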

[8] = system: KM12; assay: Induction of apoptosis in human KM12 cells assessed as early apoptotic cells at 500 nM measured after 48 hrs by AnnexinV-FITC/PI staining based flowcytometry assay relative to control; assay type: functional
Method in brief: (§4)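 They were detached with trypsin, washed twice in PBS, and 10^5 cells were suspended in Annexin V binding buffer. Cells were stained with FITC-Annexin V and PI for 10 min at room temperature in the dark, diluted with PBS and analysed by flow cytometry.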

[9] = system: KM12; assay: Induction of apoptosis in human KM12 cells assessed as viable cells at 62.5 nM measured after 48 hrs by AnnexinV-FITC/PI staining based flowcytometry assay relative to control; assay type: functional; conditions: read-out: Activity
Method in brief: (§5)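 10^5 cells in Annexin V binding buffer stained with FITC-Annexin V and PI for 10 min at room temperature in the dark, diluted with PBS and analysed by flow cytometry (FITC 494/518 nm, PI 535/617 nm).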

[10] = MRT in Sprague dawley rat at 3 mg/kg, po; assay type: ADME, organism-based; conditions: in vivo
Method in brief: as §1

[11] = system: KM12; assay: Induction of apoptosis in human KM12 cells assessed as viable cells at 125 nM measured after 48 hrs by AnnexinV-FITC/PI staining based flowcytometry assay relative to control; assay type: functional; conditions: read-out: Activity
Method in brief: as §5

[12] = Stability in human plasma assessed as compound remaining incubated for 0 mins by LC-MS/MS analysis; assay type: ADME, cell-free; conditions: read-out: Stability
Method in brief: (§6)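 Pooled frozen human plasma thawed at 37 °C, centrifuged to remove clots, pH adjusted to 7.4 if required. Spiked to 2 µM final (from 100 µM dosing solution), in duplicate, incubated at 37 °C in a water bath. Sampled at 0, 10, 30, 60 and 120 min, quenched with acetonitrile stop solution containing internal standards, centrifuged, and supernatant analysed by LC-MS/MS for percent remaining.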

[13] = molecular target: CYP2C9 (Homo sapiens, UniProt P11712); assay: Inhibition of CYP2C9 in human liver microsomes at 10 uM preincubated for 10 mins followed by addition of NADPH and measured after 15 mins by LC-MS/MS analysis; assay type: ADME; conditions: time 25 min
Method in brief: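 Pooled human liver microsomes (0.253 mg/mL) with test compound at 10 µM and probe substrates: phenacetin (CYP1A2), diclofenac (CYP2C9), S-mephenytoin (CYP2C19), dextromethorphan (CYP2D6), midazolam (CYP3A4). 10 min preincubation at 37 °C, NADPH-regenerating system added, 15 min at 37 °C. Stopped with cold acetonitrile containing tolbutamide/labetalol internal standards, centrifuged, supernatant read by LC-MS/MS; % inhibition.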

[14] = system: KM12; assay: Induction of apoptosis in human KM12 cells assessed as early apoptotic cells at 62.5 nM measured after 48 hrs by AnnexinV-FITC/PI staining based flowcytometry assay relative to control; assay type: functional
Method in brief: as §4

[15] = Half life in Sprague dawley rat at 1 mg/kg, iv; assay type: ADME, organism-based; conditions: in vivo
Method in brief: as §3

[16] = molecular target: Serine/threonine-protein kinase PAK 1 (Homo sapiens) (UniProt Q13153); assay: Inhibition of recombinant GST-tagged human full length PAK1 expressed in baculovirus expression system at 1 uM measured by select screen assay relative to control
Method in brief: as §2

[17] = molecular target: Proto-oncogene tyrosine-protein kinase ROS (Homo sapiens) (UniProt P08922); assay: Inhibition of recombinant GST-tagged human ROS1 expressed in baculovirus expression system at 1 uM measured by select screen assay relative to control
Method in brief: as §2

[18] = molecular target: Epidermal growth factor receptor (Homo sapiens) (UniProt P00533); assay: Inhibition of recombinant GST-tagged human EGFR (668 to 1210) expressed in baculovirus expression system at 1 uM measured by select screen assay relative to control
Method in brief: as §2

[19] = system: KM12; assay: Cell cycle arrest in human KM12 cells assessed as accumulation of cells at G1 phase at 1000 nM measured after 48 hrs by AnnexinV-FITC/PI staining based flowcytometry method relative to control; assay type: functional
[20] = molecular target: RAF proto-oncogene serine/threonine-protein kinase (Homo sapiens) (UniProt P04049); assay: Inhibition of recombinant GST-tagged human RAF1 expressed in baculovirus expression system at 1 uM measured by select screen assay relative to control
Method in brief: as §2

[21] = Stability in human plasma assessed as half life incubated for 0 mins by LC-MS/MS analysis; assay type: ADME, cell-free
Method in brief: as §6

[22] = Cmax in Sprague dawley rat at 3 mg/kg, po; assay type: ADME, organism-based; design: route oral, dose 3 mg/kg; conditions: in vivo
Method in brief: as §3

[23] = molecular target: Focal adhesion kinase 1 (Homo sapiens) (UniProt Q05397); assay: Inhibition of recombinant GST-tagged full length human FAK expressed in baculovirus expression system at 1 uM measured by select screen assay
Method in brief: as §2

[24] = system: KM12; assay: Induction of apoptosis in human KM12 cells assessed as necrotic cells at 1000 nM measured after 48 hrs by AnnexinV-FITC/PI staining based flowcytometry assay relative to control; assay type: functional
Method in brief: as §4

[25] = molecular target: RAC-alpha serine/threonine-protein kinase (Homo sapiens) (UniProt P31749); assay: Inhibition of recombinant His-tagged human full length AKT1 expressed in baculovirus expression system at 1 uM measured by select screen assay relative to control
Method in brief: as §2

[26] = system: KM12; assay: Cell cycle arrest in human KM12 cells assessed as accumulation of cells at S phase at 1000 nM measured after 48 hrs by AnnexinV-FITC/PI staining based flowcytometry method relative to control; assay type: functional

Proto-oncogene tyrosine-protein kinase ROS (Homo sapiens), sequence (P08922 whole entry): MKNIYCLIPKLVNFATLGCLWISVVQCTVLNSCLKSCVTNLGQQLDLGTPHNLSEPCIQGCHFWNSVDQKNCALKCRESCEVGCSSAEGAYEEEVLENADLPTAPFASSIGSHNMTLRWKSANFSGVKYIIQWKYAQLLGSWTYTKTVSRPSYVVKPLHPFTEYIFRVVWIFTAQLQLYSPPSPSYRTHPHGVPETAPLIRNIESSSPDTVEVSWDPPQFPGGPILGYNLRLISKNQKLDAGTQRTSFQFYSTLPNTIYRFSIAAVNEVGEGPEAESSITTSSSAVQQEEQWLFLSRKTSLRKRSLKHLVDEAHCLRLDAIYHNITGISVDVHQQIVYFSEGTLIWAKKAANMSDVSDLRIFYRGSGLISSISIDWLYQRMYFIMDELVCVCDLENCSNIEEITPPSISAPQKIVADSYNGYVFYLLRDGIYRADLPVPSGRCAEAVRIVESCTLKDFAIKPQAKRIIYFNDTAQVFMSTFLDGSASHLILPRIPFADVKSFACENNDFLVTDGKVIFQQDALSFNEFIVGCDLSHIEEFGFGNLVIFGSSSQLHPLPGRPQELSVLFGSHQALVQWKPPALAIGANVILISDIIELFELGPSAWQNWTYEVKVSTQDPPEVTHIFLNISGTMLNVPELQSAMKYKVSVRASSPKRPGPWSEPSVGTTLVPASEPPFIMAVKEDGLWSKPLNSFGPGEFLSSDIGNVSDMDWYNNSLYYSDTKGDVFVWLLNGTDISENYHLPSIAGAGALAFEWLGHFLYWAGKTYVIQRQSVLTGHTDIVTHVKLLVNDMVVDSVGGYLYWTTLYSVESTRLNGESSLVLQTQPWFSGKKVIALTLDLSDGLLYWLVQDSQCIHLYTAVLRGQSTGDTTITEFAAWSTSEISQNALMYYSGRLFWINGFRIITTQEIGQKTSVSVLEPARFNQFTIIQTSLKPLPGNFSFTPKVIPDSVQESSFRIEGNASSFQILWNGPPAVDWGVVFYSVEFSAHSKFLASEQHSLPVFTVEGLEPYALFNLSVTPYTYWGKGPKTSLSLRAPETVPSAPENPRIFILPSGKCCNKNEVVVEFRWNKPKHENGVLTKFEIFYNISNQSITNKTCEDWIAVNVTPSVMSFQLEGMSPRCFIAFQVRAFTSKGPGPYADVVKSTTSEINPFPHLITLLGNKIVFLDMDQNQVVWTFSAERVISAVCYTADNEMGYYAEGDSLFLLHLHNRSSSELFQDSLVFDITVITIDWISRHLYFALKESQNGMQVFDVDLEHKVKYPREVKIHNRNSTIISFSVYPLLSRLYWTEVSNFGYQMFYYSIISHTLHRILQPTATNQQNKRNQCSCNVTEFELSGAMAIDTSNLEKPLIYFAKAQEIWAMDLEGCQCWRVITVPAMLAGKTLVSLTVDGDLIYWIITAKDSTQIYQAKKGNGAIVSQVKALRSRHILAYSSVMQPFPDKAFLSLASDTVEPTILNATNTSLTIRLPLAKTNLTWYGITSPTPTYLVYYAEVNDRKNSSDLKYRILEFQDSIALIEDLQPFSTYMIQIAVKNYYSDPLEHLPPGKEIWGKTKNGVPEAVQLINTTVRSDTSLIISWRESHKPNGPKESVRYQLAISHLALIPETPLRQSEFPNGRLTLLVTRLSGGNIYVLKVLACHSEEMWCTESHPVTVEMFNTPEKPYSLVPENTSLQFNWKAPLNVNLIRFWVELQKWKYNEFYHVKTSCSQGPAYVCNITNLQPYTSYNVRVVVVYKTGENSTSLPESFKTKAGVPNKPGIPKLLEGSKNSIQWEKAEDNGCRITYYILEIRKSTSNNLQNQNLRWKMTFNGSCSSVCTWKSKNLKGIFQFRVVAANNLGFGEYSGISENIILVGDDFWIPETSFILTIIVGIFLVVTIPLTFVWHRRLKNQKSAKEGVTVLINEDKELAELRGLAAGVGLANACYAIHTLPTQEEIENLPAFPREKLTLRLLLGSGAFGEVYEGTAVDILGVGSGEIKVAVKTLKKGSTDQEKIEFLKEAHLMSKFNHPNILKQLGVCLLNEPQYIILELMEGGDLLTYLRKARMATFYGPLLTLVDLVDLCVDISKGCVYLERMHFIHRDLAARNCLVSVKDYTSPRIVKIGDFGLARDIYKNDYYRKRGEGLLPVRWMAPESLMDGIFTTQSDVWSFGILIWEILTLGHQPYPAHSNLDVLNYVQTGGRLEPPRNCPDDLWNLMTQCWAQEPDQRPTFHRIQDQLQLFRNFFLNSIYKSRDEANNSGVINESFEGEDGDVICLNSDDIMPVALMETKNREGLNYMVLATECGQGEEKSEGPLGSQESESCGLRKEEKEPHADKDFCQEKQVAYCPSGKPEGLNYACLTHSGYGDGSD
CYP2C9, sequence (P11712 whole entry): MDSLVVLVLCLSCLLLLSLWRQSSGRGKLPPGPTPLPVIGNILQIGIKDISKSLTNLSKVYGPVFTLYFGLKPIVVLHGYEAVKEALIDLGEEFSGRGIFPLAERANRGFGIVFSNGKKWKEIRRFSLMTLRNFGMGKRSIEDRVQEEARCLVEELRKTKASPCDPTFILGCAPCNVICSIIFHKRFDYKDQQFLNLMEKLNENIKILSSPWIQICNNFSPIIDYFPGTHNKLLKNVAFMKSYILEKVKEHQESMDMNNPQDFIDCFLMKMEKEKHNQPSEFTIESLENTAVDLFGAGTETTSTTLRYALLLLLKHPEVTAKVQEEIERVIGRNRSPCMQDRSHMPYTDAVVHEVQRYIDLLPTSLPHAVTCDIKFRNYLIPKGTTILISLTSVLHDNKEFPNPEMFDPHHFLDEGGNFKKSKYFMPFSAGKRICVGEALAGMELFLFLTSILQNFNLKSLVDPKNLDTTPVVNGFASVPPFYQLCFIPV
Focal adhesion kinase 1 (Homo sapiens), sequence (Q05397 2-1052 limits assumed): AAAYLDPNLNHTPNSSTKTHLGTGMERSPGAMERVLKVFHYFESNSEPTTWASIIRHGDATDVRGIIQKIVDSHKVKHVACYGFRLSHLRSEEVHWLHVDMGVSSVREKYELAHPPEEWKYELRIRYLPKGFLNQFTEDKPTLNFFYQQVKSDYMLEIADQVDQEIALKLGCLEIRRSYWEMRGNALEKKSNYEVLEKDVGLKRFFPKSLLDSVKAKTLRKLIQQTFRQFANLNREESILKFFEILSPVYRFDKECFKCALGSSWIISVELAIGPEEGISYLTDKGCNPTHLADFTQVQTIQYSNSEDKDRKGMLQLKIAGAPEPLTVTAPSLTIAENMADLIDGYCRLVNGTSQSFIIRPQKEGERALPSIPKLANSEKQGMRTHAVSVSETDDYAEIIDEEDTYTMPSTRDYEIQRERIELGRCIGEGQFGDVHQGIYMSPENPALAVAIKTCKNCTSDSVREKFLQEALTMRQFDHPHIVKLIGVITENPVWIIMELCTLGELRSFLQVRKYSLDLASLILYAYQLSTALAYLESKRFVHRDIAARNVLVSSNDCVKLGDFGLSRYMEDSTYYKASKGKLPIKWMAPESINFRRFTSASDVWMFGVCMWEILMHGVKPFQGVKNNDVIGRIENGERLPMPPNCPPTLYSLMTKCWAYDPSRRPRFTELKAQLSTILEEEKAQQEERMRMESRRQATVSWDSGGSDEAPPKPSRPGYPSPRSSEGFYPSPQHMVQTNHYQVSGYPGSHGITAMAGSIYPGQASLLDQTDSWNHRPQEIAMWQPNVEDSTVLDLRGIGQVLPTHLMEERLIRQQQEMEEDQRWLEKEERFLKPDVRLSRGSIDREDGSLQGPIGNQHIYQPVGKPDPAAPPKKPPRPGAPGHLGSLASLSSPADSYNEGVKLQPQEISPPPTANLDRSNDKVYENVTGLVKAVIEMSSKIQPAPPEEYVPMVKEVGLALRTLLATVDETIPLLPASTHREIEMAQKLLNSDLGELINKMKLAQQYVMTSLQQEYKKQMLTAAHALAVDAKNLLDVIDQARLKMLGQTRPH
RAF proto-oncogene serine/threonine-protein kinase (Homo sapiens), sequence (P04049 whole entry): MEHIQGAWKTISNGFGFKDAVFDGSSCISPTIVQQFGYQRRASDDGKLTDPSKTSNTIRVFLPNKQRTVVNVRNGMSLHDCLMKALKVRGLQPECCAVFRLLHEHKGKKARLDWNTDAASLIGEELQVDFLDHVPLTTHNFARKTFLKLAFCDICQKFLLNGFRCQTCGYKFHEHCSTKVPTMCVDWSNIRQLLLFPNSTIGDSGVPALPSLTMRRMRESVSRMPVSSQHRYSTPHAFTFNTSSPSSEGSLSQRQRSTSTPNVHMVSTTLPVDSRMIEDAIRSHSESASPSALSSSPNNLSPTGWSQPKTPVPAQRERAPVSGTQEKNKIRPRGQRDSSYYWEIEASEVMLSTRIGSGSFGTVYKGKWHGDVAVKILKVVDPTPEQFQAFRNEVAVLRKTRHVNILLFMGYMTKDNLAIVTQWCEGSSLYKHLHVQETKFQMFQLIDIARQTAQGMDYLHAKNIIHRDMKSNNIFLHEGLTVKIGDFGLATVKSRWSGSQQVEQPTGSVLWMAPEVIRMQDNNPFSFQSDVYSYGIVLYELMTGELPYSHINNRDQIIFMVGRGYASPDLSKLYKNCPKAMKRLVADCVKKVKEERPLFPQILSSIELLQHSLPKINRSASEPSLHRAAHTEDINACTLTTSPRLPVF
RAC-alpha serine/threonine-protein kinase (Homo sapiens), sequence (P31749 whole entry): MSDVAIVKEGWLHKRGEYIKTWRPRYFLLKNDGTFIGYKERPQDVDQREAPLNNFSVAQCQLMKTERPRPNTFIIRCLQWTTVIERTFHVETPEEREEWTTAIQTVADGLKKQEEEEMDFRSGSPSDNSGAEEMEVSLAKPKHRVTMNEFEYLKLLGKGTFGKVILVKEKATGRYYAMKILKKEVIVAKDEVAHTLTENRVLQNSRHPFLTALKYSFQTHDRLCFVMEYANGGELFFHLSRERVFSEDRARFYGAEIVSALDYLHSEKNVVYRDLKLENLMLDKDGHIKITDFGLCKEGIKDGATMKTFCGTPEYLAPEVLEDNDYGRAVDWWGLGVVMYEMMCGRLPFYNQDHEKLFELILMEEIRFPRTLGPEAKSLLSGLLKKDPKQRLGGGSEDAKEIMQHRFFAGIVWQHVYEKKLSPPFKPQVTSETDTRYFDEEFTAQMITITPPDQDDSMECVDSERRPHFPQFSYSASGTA

CN1CCN(c2ccc(C(=O)Nc3n[nH]c4c3CN(Cc3cc(F)cc(F)c3)C4(C)C)cc2)CC1
IC50 [1]: 72.3 µM
bioavailability [2]: 44.3%
CLH [3]: 42.1 µL/min/mg
inhibition [4]: 4%
inhibition [5]: 99%
Activity [6]: 74%
AUC(0-t) [7]: 2030 ng·h/mL
Activity [8]: 35.84%
viability at 0.0625 µM [9]: 70.5%
MRT [10]: 3.49 h
viability at 0.125 µM [11]: 63.5%
remaining at 0 h [12]: 100%
inhibition at 0.25 h, 10 µM [13]: 16%
Activity [14]: 19.55%
half-life [15]: 1.51 h
inhibition [16]: 3%
inhibition [17]: 10%
inhibition [18]: 4%
Activity [19]: 72.8%
inhibition [20]: 11%
half-life [21]: > 4.82 h
Cmax [22]: 603 ng/mL
inhibition [23]: 51%
Activity [24]: 0.04%
inhibition [25]: 2%
Activity [26]: 7.22%
